Screening results (PubChem BioAssay)
An excerpt weighted towards active compounds, which were near 3.1% of everything screened.
KCNK9 inh = inhibitors of human KCNK9 two-pore domain potassium channel. HEK293 KCNK9, FluxOR thallium flux fluorescence; active compounds read low. B-score at 10 µM. 310,000 compounds, 1.2% hits. AID 488922;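 active means ratio B-score over 3 SD below the library mean, with starting fluorescence within 5 SD of its mean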;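 further: negative B-score means less thallium flux so channel inhibition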
KCNQ1 inh = blocks the human KCNQ1 potassium channel; B-score at 10 µM; 310,000 compounds, 1.3% hits; CHO-K1 KCNQ1, FluxOR thallium flux fluorescence; active compounds read high;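 active means compounds whose thallium flux B-score, printed positive for inhibition, exceeds three library SD while starting fluorescence stays within three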;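 further: channel opened by potassium depolarization with thallium stimulus after 20 min compound exposure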
Target sequence (P51787 whole entry, looked up): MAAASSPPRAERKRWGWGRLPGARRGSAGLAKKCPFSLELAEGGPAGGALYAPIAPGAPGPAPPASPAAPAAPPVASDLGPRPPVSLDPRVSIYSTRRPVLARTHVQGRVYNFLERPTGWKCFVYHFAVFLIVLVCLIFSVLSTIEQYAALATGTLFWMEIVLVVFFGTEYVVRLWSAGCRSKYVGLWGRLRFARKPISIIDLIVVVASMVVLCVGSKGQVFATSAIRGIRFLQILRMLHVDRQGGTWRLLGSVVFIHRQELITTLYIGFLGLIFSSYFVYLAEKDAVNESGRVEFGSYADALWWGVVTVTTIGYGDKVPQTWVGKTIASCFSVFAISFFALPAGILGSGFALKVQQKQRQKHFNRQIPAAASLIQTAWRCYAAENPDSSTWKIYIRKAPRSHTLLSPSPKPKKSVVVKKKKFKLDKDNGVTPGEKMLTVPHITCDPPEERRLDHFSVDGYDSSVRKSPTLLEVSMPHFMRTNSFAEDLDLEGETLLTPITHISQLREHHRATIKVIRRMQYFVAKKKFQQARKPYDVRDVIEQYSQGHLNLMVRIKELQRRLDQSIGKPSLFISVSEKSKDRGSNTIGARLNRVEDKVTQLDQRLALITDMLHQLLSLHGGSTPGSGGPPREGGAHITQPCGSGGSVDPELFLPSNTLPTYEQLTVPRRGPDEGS
KCNQ1 pot = potentiates or activates the human KCNQ1 potassium channel | P51787 | CHO-K1 KCNQ1, thallium flux FluxOR fluorescence; active compounds read high | B-score at 10 µM | 310,000 compounds, 0.35% hits | AID 2648;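 active means fluorescence ratio B-score, a plate-corrected score, at least three library SD, with initial intensity B-score within 5 SD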
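System: CHO-K1 cells stably expressing KCNQ1 / Medium: assay buffer for compound exposure, DMSO matched across wells / Reagent: thallium- and potassium-containing depolarizing buffer / Compound: one concentration, matched DMSO / Incubation: 20 min compound pretreatment at room temperature / Measured by: kinetic FluxOR fluorescence, 10 s baseline plus 110 s post-stimulus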
KCNK3 block = human KCNK3 channel inhibition, primary screen | 340,000 compounds, 0.84% hits | CHO-KCNK3 thallium flux, FluxOR fluorescence; active compounds read low | O14649 | B-score at 10 µM | AID 602410;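 active means B-score under library mean minus 4 SD, starting fluorescence ratio at most library mean plus 5 SD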;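 further: more negative B-score means stronger inhibition of thallium flux through KCNK3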
hERG protect = compounds protecting human hERG from proarrhythmic drug block; Q12809; CHO-hERG, FluxOR thallium flux, dofetilide IC70 present; activation (rescue from dofetilide block), less the hit threshold, % at 10 µM; 310,000 compounds, 0.51% hits; AID 1511;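 active means activation above the mean of controls blocked by dofetilide plus 5 SD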;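 further: thallium influx through hERG after potassium depolarization seen as dye fluorescence rise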
Starred values were filed as active, the others as inactive; i = inactive; . = no result given.

SMILES | KCNK9 inh | KCNQ1 inh | KCNQ1 pot | KCNK3 block | hERG protect
CC1(c2nnc(-c3ccc(F)cc3)o2)CC(c2c(Cl)cccc2Cl)=NO1 (stereo not drawn) | i | i | i | i | -7
Cc1ccc(O)c(C(=O)CC(=O)c2ccc(Cl)cc2)c1 | i | i | i | i | 5.7*
CCC(=O)N(CCC(c1ccccc1)c1ccco1)Cc1cccs1 (stereo not drawn) | -14* | i | i | i | -11
O=C(O)Cn1c(=O)c2c3c(sc2n(Cc2ccccc2)c1=O)CCCC3 | i | i | i | i | -4
Clc1cccc2c1Sc1ccccc1CC2N1CCNCC1 (stereo not drawn) | i | i | i | i | -22
Cc1cc(OCCN2CC(C)OC(C)C2)ccc1[N+](=O)[O-] (stereo not drawn) | i | i | i | i | -15
O=C(NCc1nnc2c(C(F)(F)F)cc(Cl)cn12)C1CCCC1 | i | i | i | i | -2
CC1CC(C)(C)NC(=S)N1CCCC(=O)NCCc1ccc(Cl)cc1 (stereo not drawn) | i | i | i | i | -13
CCc1nc(SCC(=O)Nc2cc(C)on2)c2c(C)c(C)sc2n1 | i | i | i | i | -8
COc1ccc(/C=C2\SC(N3CCc4ccccc4C3)=NC2=O)cc1OC | i | i | i | i | -11
CN1C(=O)C2C3c4ccccc4C(c4ccccc43)[C@@H]2C1=O (stereo partly drawn) | i | i | i | i | -6
Cc1ccc(C(=O)Nc2ncc([N+](=O)[O-])s2)cc1 | i | 6* | i | i | -2
O=C(Cn1nc(-c2ccccc2)c2ccccc2c1=O)Nc1ccc(O)cc1 | i | i | i | i | 15*
Cc1ccc(NC(=O)CN2C(=O)S/C(=C/c3ccc(-c4cccc(C(=O)O)c4)o3)C2=O)cc1 | . | . | . | i | .
OCC1(CCCc2ccccc2)CCN(C2CCSCC2)CC1 | i | i | i | i | -12
CCC(C)Sc1cc(-c2nc3cc(C)ccn3c2NC2CCCCC2)ccc1OC (stereo not drawn) | . | . | . | i | .
COC(=O)c1ccc(C(=O)NC(=S)Nc2nc3c(s2)CCCC3)cc1 | i | i | 23* | i | 2
O=C(Cn1ncc2c(=O)oc3ccccc3c21)N1CCN(C(=O)c2ccco2)CC1 | i | i | 8* | i | -12
Cn1c2ccccc2c(=O)c2ccc(NCCc3cccs3)cc21 | . | . | . | -9.1* | .
CC1CCC(C(C)C)C(=O)/C1=C/c1ccc(N)cc1 (stereo not drawn) | i | i | i | i | -7
O=C(O)c1cc([N+](=O)[O-])ccc1NCCCc1ccccc1 | i | 6* | i | i | -10
COc1c(Cl)cccc1-c1cn2ccc(C)cc2n1 | i | i | i | i | -11
CCCCCCCC/C=C\CCCCCCCC(=O)O | i | i | i | i | 13*
CC1CCCCC12NC(=O)N(CC(=O)NCCc1ccccc1)C2=O (stereo not drawn) | . | . | . | i | .
CO/N=C/c1ccc(N2CCN(C(=O)c3ccc(Cl)cc3Cl)CC2)c([N+](=O)[O-])c1 | i | 7* | i | i | -20
SMILES | KCNK9 inh | KCNQ1 inh | KCNQ1 pot | KCNK3 block | hERG protect
COc1ccccc1CCc1nnc(CCC(=O)NC(C)Cn2nc(C)cc2C)o1 (stereo not drawn) | i | i | i | i | -6
N#C/C(=C\c1ccc(-c2ccccc2[N+](=O)[O-])o1)C(=O)Nc1nc(-c2cccs2)cs1 | i | i | i | i | 12*
CCC1Oc2ccccc2N(CC(=O)NCCCN2CCC(C)CC2)C1=O (stereo not drawn) | i | i | i | i | 5.5*
CC(=O)Nc1ccc(OC(=O)c2ccc(Br)c([N+](=O)[O-])c2)cc1 | i | 7* | i | i | -25
CC(=O)c1ccc(NC(=O)Nc2ccc([N+](=O)[O-])cc2)cc1 | i | 7* | i | i | -19
O=C(O)/C=C\C(=O)Nc1ccc(N2CCN(c3ccc(Cl)cc3)CC2)cc1 | i | i | i | i | -1
Cc1ccc(-n2c(C)cc(/C=C3\SC(=O)NC3=O)c2C)cc1 | i | i | i | i | -9
O=c1c2c(-c3cccs3)csc2ncn1-c1ccc(Br)cc1 | i | i | i | i | -1
Cc1cccc(NC(=O)CSc2ncnc3sc(C)cc23)c1 | i | i | i | i | -11
Cc1ccc(NC(=O)CN2C(=O)S/C(=C\c3ccc(-c4cccc(C(=O)O)c4C)o3)C2=O)cc1 | i | i | i | . | 15*
COc1ccc(N2CCN(S(=O)(=O)c3ccc(OC)cc3)CC2)cc1 | i | i | i | i | -6
COc1ccc(C(=O)Nc2ccc(NC(=O)C3CC3)nc2)cc1 | i | i | i | i | -1
COc1ccc(N2CCN(c3ncnc4scc(-c5ccc(C)cc5)c34)CC2)cc1 | -7.9* | i | i | i | -4
[O-]c1c[n+](-c2ccc(-[n+]3cc([O-])on3)cc2)no1 | i | i | i | i | -10
C=CCNC(=S)Nc1sc2c(c1C(=O)OCC)CC(C)(CC)OC2 (stereo not drawn) | i | i | 22* | i | 9.4*
COc1ccc(N(CC(=O)NCCSCc2ccc(C)cc2)S(=O)(=O)c2ccccc2)cc1 | i | i | i | i | -7
CC(C)CN1C(=O)/C(=C/c2cccs2)NC1=S | i | i | 55* | i | 49*
CCOC(=O)C1CCN(c2ncnc3c2oc2ccccc23)CC1 | i | i | i | -9.9* | -19
O=C(Nc1ccccc1)N1CCN(c2cccc(C(F)(F)F)c2)CC1 | -7.4* | i | i | i | -9
CCOc1ccc(NC(=O)Nc2cc(C(C)C)ccc2C)cc1 | i | i | i | i | -8
O=C(Nc1ccc(Cl)c(C(F)(F)F)c1)NC1CC2CCCC(C1)N2Cc1ccccc1 (stereo not drawn) | i | 13* | i | . | -30
CCOC(=O)c1c(C)[nH]c(C)c1C(=O)CSc1nc2ccccc2c(=O)n1-c1ccc(Cl)cc1 | i | 6* | i | i | -9
CC(=O)c1ccc(-n2nncc2-c2ccc([N+](=O)[O-])cc2)cc1 | i | i | i | i | 5.5*
COc1ccccc1N(Cc1ccccc1)S(=O)(=O)c1cccc(C(=O)Nc2ccc(C)cn2)c1 | i | 6* | i | i | -18
CC(=O)Nc1ccc2nc(C3CC3)n(Cc3ccc(Cl)cc3)c(=O)c2c1 | i | i | i | i | -16
